We go through 95 compounds from ChEMBL document CHEMBL4513216, “Probing the Open Global Health Chemical Diversity Library for Multistage-Active Starting Points for Next-Generation Antimalarials” (ACS Infect Dis, 2020).

The data set can be described thus: Toxicity liver stage against HepG2, at 10uM. The data set is classed as cell-based. Set-up: test concentration 10 uM, cell line HepG2-A16-CD81EGFP. The note with it: human, HepG2-A16-CD81EGFP cells; read-out: INHIBITION
The procedure, abridged: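 Uninfected HepG2-A16-CD81EGFP cells, 3 × 10^3 per well, 1536-well, plated on prespotted compound at 10 μM final, parasite-free screening media added to match infected plates; puromycin 10 μM positive, DMSO 0.5% negative; run in parallel with 48 h PbLuc assay at 37 °C, 5% CO2; viability by CellTiter-Glo luminescence, normalized to controls.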
For `Cc1ccc(N2CCC3(CCC(=O)N3)CC2)nn1`, the cytotoxicity at 10 µM amounted to 0.903%.
The result for `Cc1ccc(CN(Cc2ncc[nH]2)C2CC(C)(C)NC(C)(C)C2)o1` reads -15.2%.
Then `CN(Cc1ccccn1)C1CC2(CCN(Cc3cccnc3)CC2)C1`, with 0.925%.
As for `O=C(c1ccc(NCc2ccco2)nc1)N1CCc2ccccc21`, the cytotoxicity at 10 µM was -4.6%.
`CC(=O)N(Cc1noc(C2CC2)n1)C1CCN(Cc2cccnc2)C1` (stereo not given): the cytotoxicity at 10 µM was -3.36%.
Then `CC(C)(C(=O)NCC(N)=O)c1ccccc1F`, with -5.33%; and `COC(=O)c1cc(C(=O)N2CCCCCC2)n(-c2ccccc2)n1`, with -5.33%; and `Cc1nc(CC2CCCN(Cc3nc4ccccc4c(=O)[nH]3)C2)no1` (stereo not given), with -44%.
The result for `COc1ccc2c(c1)sc(=NC(=O)CSCC(=O)Nc1nccs1)n2C` reads -8.36%; that for `CCCn1ccnc1CN1CCc2[nH]cnc2C1Cc1ccccc1` (stereo not given), -15.8%.
Then `Cc1cnn(CC(=O)N2CCCN(c3nc(C)cs3)CC2)c1`, with -4.71%.
Take `CCc1ccc(CN2CCC3(CC2)CN(c2cnn(C)c2)C(=O)CO3)o1`: the cytotoxicity at 10 µM was 0.777%.
For the compound `O=C(Nc1cccc(N2CCN(CC3CC3)CC2)c1)N1CCCC1`, the cytotoxicity at 10 µM came out at 0.441%.
Then `COc1ccccc1N1CCN(C(=O)c2ccoc2)CC1`, with 11.5%; and `Cc1noc(C)c1-c1cncc(C2CCCN2Cc2ccncc2)n1` (stereo not given), with -7.98%.
The result for `Cn1cccc1CNC(=O)N(CCO)C1CCCc2ccccc21` (stereo not given) reads -7.45%; that for `Fc1ccccc1CN1CCC[C@@H](Cn2nnc(-c3cccs3)n2)C1`, 4.77%; that for `Cn1cc(C(NCc2ccc(F)cc2)c2cccc(F)c2)cn1` (stereo not given), 0.137%.
The result for `CCc1nnsc1C(=O)NCCC1CCCN(C(C)C)C1` (stereo not given) reads 4.95%; that for `Cn1ccc(C(=O)N2CCCC(Cc3cccc4cccnc34)C2)n1` (stereo not given), -8.44%; that for `CCC1CN(C(=O)c2cncc(C)c2)CCC(=O)N1Cc1ccccc1` (stereo not given), 9.33%.
With `COCc1nnc(-c2cccc(C(=O)OC(C)C)c2)o1`, the cytotoxicity at 10 µM is -21.8%.
The result for `Cc1nc(C)n(CC2CCCN(Cc3ccc4c(c3)OCCO4)C2)n1` (stereo not given) reads -18.9%; that for `O=C(CCc1cscn1)N1CCCC(n2ccnc2)C1` (stereo not given), -3.03%.
The result for `Cc1ccc(N2CCC(c3[nH]ncc3Cc3ccccc3)CC2)nn1` reads -6.86%.
The result for `COCC(=O)N1C[C@@H](OCc2ccncc2)[C@@H]2OCCC[C@@H]21` reads -0.182%; that for `CCCc1cc(C(=O)NCCN2CCCS2(=O)=O)[nH]n1`, -7.13%; that for `CCOc1ncccc1CNS(=O)(=O)N1CCOCC1`, -10.2%.
In the case of `CN(C)CC1(O)CCCN(C(=O)Cn2nc3ccccc3n2)CC1` (stereo not given), the cytotoxicity at 10 µM was -8.14%.
Then `COc1ccc(CN2CCC3(CC2)CCN(c2cnn(C)c2)C3=O)cc1`, with -85.6%; and `CN(C)CCN1CCN(C(=O)c2ccn(C)c(=O)c2)CC1`, with -4.14%; and `CN(C)S(=O)(=O)c1ccc(OCCNCCn2cccn2)cc1`, with 0.626%.
The result for `Cc1nc(COC[C@@H]2CC[C@H]3[C@H](CCN3c3ccccn3)O2)cs1` reads 4.06%; that for `CC(=O)NCCNC(=O)c1cnc2c(c1)nc(-c1ccccc1Cl)n2C`, 4.99%; that for `COC[C@@]12CC[C@@H](N3CCOCC3)C[C@H]1CCN(c1ncccc1C)C2`, -1.33%.
On to `Cc1cnn(C2CCCN(C(=O)c3sccc3-n3cnnn3)C2)c1` (stereo not given), for which the cytotoxicity at 10 µM was -8.72%.
Take `Cn1c(CN2CCCC(N3CCCCCC3)C2)cc(=O)n(C)c1=O` (stereo not given): the cytotoxicity at 10 µM was -1.85%.
Turning to `Cn1nnc(NCc2ccc(-c3ccc(Br)cc3)o2)n1`, the cytotoxicity at 10 µM was -11.1%.
With `CC(c1ccccn1)N(C)Cc1cccc(C(=O)Nc2nccn2C)c1` (stereo not given), the cytotoxicity at 10 µM stood at 14.6%.
Then `COCCN1CCN(CC(O)c2ccc(C(F)(F)F)cc2)CC1` (stereo not given), with -10.7%; and `Cc1cc(C)nc(N2CC=C[C@H]2C(=O)NCc2ccc3c(c2)OCO3)n1`, with 0.711%; and `CN(CC(F)(F)F)C(=O)CN1CCC(c2cc3ccccc3[nH]2)CC1`, with 4.93%.
The result for `Cc1cccnc1C(=O)N1CCCC(c2[nH]ncc2S(C)(=O)=O)C1` (stereo not given) reads 7.58%.
Then `O=C(NCc1nc(C2CC2)no1)N1CCOC(c2ccccc2)C1` (stereo not given), with -45.2%.
`Cc1cc(-c2cnc(NCc3ccccn3)nc2C(C)C)on1`: the cytotoxicity at 10 µM is -1.51%.
Then `COc1ccc(CS(=O)(=O)CC(=O)NCc2ccccc2F)cc1F`, with 3.33%; and `CCOc1ccc(NC(=O)NCCS(=O)(=O)CC)cc1C`, with -3%; and `CC(=O)N1CCCN(C(=O)CCc2c(C)noc2C)CC1`, with -6.38%.
The result for `CC(C)CN1CC[C@@H]2[C@H](CC1)N(C(=O)c1ccccc1)CCS2(=O)=O` reads -128%.
Then `Cc1ccc(F)c(NCc2ccc(C(=O)N(C)C)[nH]2)c1`, with 4.96%; and `O=C1CCC(c2ccc(Cl)cc2)=NN1CN1CCCCCC1`, with 35.7%; and `CC(C)=CCN1CCN(C(=O)c2cc(C)n[nH]2)[C@H]2CS(=O)(=O)C[C@H]21`, with -6.9%.
On to `Cc1noc(CS(=O)(=O)C(C)C(=O)N(C)c2ccccc2)n1` (stereo not given), for which the cytotoxicity at 10 µM is 9.26%.
The result for `CN(C)c1nc2sc(C(=O)N3CCN(C(=O)OC(C)(C)C)CC3)cc2s1` reads 1.71%; that for `O=C(c1cccnc1)N1C[C@@H]2OCCN(CCN3CCCC3)[C@@H]2C1`, -71.2%; that for `CC(C)Oc1cc(N2C[C@@H](C)O[C@@H](C)C2)nc(N)n1`, -9.15%.
Consider `Cc1nc(C)n(CC2CN(Cc3cccnc3)CCO2)n1` (stereo not given), for which the cytotoxicity at 10 µM is -5.38%.
The result for `N#CC1(NC(=O)c2nccc3ccccc23)CCC2(CC1)OCCO2` reads 2.48%.
Then `Cc1nccn1-c1ccc(NC(=O)C2CCCN2Cc2ccoc2)cc1` (stereo not given), with 0.184%.
Take `CC(C)C(C)N(C(=O)c1cc2c([nH]c1=O)CCCC2=O)C1CC1` (stereo not given): the cytotoxicity at 10 µM is -3.45%.
Then `O=C(Nc1ccc(-c2ccccc2)cc1)N1C[C@@H]2CNC[C@]2(C(=O)O)C1`, with -44.7%; and `c1ccc(CN2CCC(c3nccnc3-n3ccnc3)CC2)cc1`, with -19.6%; and `Cc1cc(C)c(CNC(=O)NCc2ccc(F)cc2)c(=O)[nH]1`, with -6.34%.
Turning to `Cc1cnn(CC2CCCCN2C(=O)c2ccc3c(c2)nnn3C)c1` (stereo not given), the cytotoxicity at 10 µM was -6.36%.
Then `CN1CCCCC1Cc1nc(Cc2cccc(F)c2)no1` (stereo not given), with -148%.
For `COc1cc(CNCc2ccco2)ccc1OCCO`, the cytotoxicity at 10 µM is 3.35%.
`O=C(Nc1ccc2c(c1)C(=O)NC2)c1ccc(S(=O)(=O)C(F)(F)F)cc1`: the cytotoxicity at 10 µM came to 36.9%.
Then `NC(=O)C1CCCCN1C(=O)c1ccc(Br)s1` (stereo not given), with -6.38%; and `Cn1cnc2c1CCN(CCCS(=O)(=O)c1ccccc1)C2`, with -7.54%.
The result for `CSCc1nc(C(C)(C)NC(=O)OC(C)(C)C)no1` reads -8.44%.
Then `CC1(C)CC(n2cc3nc(N)[nH]cc-3c2=O)CC(C)(C)N1`, with -12.8%; and `CC(=O)N1CCC2(CC1)CCN(C(=O)c1cccc(C(F)(F)F)c1)C2`, with -74.5%; and `NCCc1cccc(CN2CCN(c3cccc(Cl)c3)C(=O)C2)c1`, with -5.29%.
Consider `CC(=O)N1CCCc2sc(C(=O)NC3CC3)nc21`, for which the cytotoxicity at 10 µM is -132%.
Then `CC(C)N1CCc2ncn(C)c2C1C(=O)NCCN1CCCC1` (stereo not given), with -0.511%; and `Cc1cnc(CN(C)C2CCN(CCc3cnn(C)c3)C2)o1` (stereo not given), with 5.44%; and `CCCc1ccc(OCCNCc2ccco2)c(OC)c1`, with -2.04%.
Turning to `Cc1ccc(C(=O)N(Cc2ccc(F)cc2F)C2CC2)c(=O)[nH]1`, the cytotoxicity at 10 µM was -2.01%.
The result for `NCC1(CN2CCOCC2)CCCCC1` reads 3.23%; that for `COc1ncccc1C(=O)NCC(C)Oc1cccnc1` (stereo not given), -8.45%; that for `CN(Cc1nnc(C2CCC2)o1)C(C(N)=O)c1cccc(F)c1` (stereo not given), 16.7%.
Then `Cc1nccc([C@@H]2C[C@H]3CN(S(=O)(=O)c4ccccc4)C[C@H]3O2)n1`, with 1.32%; and `COc1cc(NC(=O)NCc2ccccn2)cc(OC)c1`, with -4.13%.
The result for `CCC(CNC(=O)c1ccccc1Br)N1CCc2ccccc2C1` (stereo not given) reads 16.6%; that for `CC(C)NC(=O)N1CC(=O)c2sc(NC3CCCCC3)nc2C1`, -7.91%.
Take `CC(C)[C@H]1CN(Cc2nccn2C)C[C@@H]1NC(=O)CCS(C)(=O)=O`: the cytotoxicity at 10 µM is -8.85%.
The result for `CCN(CC)C(=O)N1CCN(CCc2ccncc2)CC1` reads -38.9%; that for `CN1CCC(N[C@@H]2CO[C@H](CNC(=O)c3cccs3)[C@H]2O)CC1`, -0.376%; that for `CC(C)(C)OC(=O)N1CCC[C@H](NCc2cc[nH]c2)C1`, 1.05%.
The result for `Nc1nc2c(c(=O)[nH]1)CCN(C(=O)c1ccccc1N1CCCC1)C2` reads 1.79%; that for `Cc1nc(C)n(CC2CCCN(c3ncnc4[nH]ccc34)C2)n1` (stereo not given), 12.8%.
`CCN1CCCn2c(nc(CNC(=O)c3cnoc3C)cc2=O)C1`: the cytotoxicity at 10 µM is 6.13%.
Then `OCC1CCCN1c1cc(NCc2cccs2)ncn1` (stereo not given), with -5.62%.
`O=C(c1[nH]nc(C2CC2)c1Cl)N1CCN(C2CC2)C(=O)C1`: the cytotoxicity at 10 µM is -4.81%.
`Cc1noc(C2CCC3(CCN(C(=O)c4ncccn4)CC3)O2)n1` (stereo not given): the cytotoxicity at 10 µM was 4.09%.
